Measured values as given in paper PMC3799459 (Nucleic Acids Research, 2013).

Assays:
DNMT1 [1] = molecular target: T1, DNMT1 (Homo sapiens, UniProt P26358); test: SAM-competition assay on DNMT1; format: biochemical; conditions: SAM 0.5-15 µM, DNA duplex 1.0 µM, inhibitor IC10 to IC80
In short: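 DNMT1 Flashplate SPA in HEPES pH 7.2 buffer, 37°C, 2 h. [methyl-3H]SAM (0.6 TBq/mmol, isotopic dilution 1*:1) varied 0.5–15 µM at fixed 1.0 µM biotinylated DNA duplex. Test compound adjusted from IC10 to IC80 for each SAM level. IC50 at each SAM concentration from sigmoidal variable-slope fit; apparent kinetic constants per compound concentration by Michaelis–Menten fitting.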

DNMT1 [2] = molecular target: T1, DNMT1; test: DNA-competition assay on DNMT1; format: biochemical; conditions: DNA duplex 0.05-1.0 µM, SAM 15 µM (1*:2), inhibitor IC10 to IC80
In short: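 Streptavidin Flashplate SPA with DNMT1 in HEPES pH 7.2 reaction buffer (EDTA, KCl, BSA), 37°C for 2 h. Biotinylated DNA duplex varied 0.05–1.0 µM; [methyl-3H]SAM (0.6 TBq/mmol) fixed at 15 µM, isotopic dilution 1*:2. Test compound adjusted from IC10 to IC80 at each DNA level. IC50 per DNA concentration from sigmoidal variable-slope fit; apparent kinetic constants from Michaelis–Menten fits at each compound concentration.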

DNMT1 [3] = molecular target: T1, DNMT1; test: DMSO tolerance of the DNMT1 Flashplate assay; format: biochemical
human DNMT3A (DNMT3A-C) = human DNMT3A (DNMT3A-C) (Homo sapiens, UniProt Q9Y6K1); test: DNMT3A Flashplate SPA inhibition assay; format: biochemical
M.SssI = M.SssI (Spiroplasma monobiae, UniProt P15840); test: M.SssI Flashplate SPA inhibition assay; format: biochemical, bacterial
In short: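 Purchased M.SssI at 100 nM with 0.3 µM biotinylated non-methylated duplex and 1 µM SAM/[methyl-3H]SAM mix (3:1) in 1X NEBuffer 2; test compound ≤1% DMSO; 1 h at 37°C. Stopped in streptavidin Flashplate with 20 µM SAH, Tris-HCl pH 7.4; 1 h RT binding, Tween washes, scintillation cpm. %inhibition vs no-enzyme and no-compound controls; sigmoidal fit; two experiments in duplicate.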

DNMT1 [4] = molecular target: T1, DNMT1; test: Km determination of DNMT1 substrates; format: biochemical; conditions: read-out: Km of DNA for DNMT1; DNA 0.05-1.0 µM, 15 µM SAM

T1 sequence (P26358 whole entry): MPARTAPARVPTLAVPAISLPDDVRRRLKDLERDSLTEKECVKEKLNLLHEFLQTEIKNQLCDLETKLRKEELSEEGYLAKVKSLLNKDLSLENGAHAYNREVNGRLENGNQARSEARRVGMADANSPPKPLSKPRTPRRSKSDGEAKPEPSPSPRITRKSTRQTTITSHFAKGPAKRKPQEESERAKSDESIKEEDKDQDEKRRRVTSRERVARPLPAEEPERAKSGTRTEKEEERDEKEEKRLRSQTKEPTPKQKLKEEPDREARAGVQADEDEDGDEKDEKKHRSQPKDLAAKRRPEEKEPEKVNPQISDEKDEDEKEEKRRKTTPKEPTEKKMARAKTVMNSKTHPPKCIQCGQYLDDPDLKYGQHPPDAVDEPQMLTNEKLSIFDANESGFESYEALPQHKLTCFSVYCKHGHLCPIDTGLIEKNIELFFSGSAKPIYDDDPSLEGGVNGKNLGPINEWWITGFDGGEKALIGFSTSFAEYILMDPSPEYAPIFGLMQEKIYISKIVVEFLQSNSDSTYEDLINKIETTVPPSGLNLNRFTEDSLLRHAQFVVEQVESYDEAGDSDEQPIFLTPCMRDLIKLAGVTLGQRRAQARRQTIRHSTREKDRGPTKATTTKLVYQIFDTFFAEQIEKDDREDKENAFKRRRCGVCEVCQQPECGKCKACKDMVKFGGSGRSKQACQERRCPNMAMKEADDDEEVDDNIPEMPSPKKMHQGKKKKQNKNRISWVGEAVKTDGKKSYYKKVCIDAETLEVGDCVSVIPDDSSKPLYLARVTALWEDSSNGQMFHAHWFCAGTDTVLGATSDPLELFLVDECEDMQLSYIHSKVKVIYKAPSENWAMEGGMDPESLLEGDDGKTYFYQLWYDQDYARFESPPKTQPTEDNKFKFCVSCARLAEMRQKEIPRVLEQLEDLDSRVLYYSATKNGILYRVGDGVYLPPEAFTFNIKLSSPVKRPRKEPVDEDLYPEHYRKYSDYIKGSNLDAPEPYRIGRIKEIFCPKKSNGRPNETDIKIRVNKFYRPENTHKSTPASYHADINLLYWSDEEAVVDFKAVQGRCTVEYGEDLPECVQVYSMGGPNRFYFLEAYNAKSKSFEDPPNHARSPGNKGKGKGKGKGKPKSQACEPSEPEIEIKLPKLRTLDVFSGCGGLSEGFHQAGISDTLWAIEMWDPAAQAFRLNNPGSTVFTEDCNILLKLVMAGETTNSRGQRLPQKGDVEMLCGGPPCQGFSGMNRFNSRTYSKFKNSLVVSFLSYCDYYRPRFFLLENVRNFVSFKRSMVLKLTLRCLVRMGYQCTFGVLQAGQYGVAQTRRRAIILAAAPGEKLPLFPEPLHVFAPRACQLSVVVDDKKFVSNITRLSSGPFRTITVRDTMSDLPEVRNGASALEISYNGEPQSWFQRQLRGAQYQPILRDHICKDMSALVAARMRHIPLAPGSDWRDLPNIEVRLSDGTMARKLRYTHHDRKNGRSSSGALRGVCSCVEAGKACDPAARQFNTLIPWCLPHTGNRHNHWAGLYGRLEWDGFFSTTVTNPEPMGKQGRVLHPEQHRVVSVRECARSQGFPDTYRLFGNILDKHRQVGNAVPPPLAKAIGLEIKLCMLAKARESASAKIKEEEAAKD
Sequence of M.SssI (P15840 whole entry): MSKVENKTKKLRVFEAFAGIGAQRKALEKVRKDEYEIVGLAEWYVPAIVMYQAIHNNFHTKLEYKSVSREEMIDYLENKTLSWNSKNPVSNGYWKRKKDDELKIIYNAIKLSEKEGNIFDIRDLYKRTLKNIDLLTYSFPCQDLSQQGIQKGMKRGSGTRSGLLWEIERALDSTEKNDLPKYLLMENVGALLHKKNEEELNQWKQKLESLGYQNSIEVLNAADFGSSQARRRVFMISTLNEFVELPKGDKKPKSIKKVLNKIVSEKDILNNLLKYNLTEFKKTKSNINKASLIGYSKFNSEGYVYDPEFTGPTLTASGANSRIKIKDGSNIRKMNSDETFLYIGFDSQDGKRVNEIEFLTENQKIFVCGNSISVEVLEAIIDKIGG
Sequence of human DNMT3A (DNMT3A-C) (Q9Y6K1 624-912): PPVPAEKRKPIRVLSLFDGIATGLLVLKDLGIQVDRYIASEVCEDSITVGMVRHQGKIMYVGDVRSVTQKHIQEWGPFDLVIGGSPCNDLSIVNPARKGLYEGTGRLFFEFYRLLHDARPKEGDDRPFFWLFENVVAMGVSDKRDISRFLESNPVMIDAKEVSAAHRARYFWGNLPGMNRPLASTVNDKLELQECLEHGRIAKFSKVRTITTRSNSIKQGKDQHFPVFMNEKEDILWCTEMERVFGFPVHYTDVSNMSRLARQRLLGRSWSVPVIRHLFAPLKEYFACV

O=C1c2ccccc2OC(c2ccccc2)C1(Cl)[N+](=O)[O-] (stereo not drawn) [Compound 47, 3-chloro-3-nitroflavanone]
Mechanism of inhibition towards SAM (DNMT1 [1]): SAM non-competitive inhibitor | Mechanism of inhibition towards DNA (DNMT1 [2]): uncompetitive behavior

C[S+](C)[O-] [DMSO]
Stimulation of DNMT1 activity (DNMT1 [3]; 1 to 10% (v/v) DMSO): < 10% | Effect on DNMT1 activity (DNMT1 [3]; 15 to 50% (v/v) DMSO): inhibition

Nc1ncnc2c1ncn2[C@@H]1O[C@H](C[C@@H](N)CC[C@H](N)C(=O)O)[C@@H](O)[C@H]1O [Sinefungin]
Mechanism of inhibition towards SAM (DNMT1 [1]): SAM-competitive | Mechanism of inhibition towards DNA (DNMT1 [2]): uncompetitive inhibition | IC50 (human DNMT3A (DNMT3A-C)): 1.8 ± 0.6 µM | IC50 (M.SssI): 45 ± 7 µM

B1: DNA: biotinylated hemimethylated DNA duplex with 8 CpG, substrate of DNMT1 (Table 1) (nucleic acid)
sense: GATCGCCGATGCGCGAATCGCGATCGATGCGAT
antisense: ATCGCATCGATCGCGATTCGCGCATCGGCGATC
modifications: biotin; hemimethylated CpG; printed: 5′-GATmCGCmCGATGmCGmCGAATmCGmCGATmCGATGmCGAT
Km (DNMT1 [4]): ~0.27 µM
